The source of these data is ChEMBL document CHEMBL2034900, “Dual-target virtual screening by pharmacophore elucidation and molecular shape filtering” (ACS Med Chem Lett, 2012).

The target in assay [1] is T1, Bifunctional epoxide hydrolase 2 (Homo sapiens, UniProt P34913).
T1 sequence (P34913 whole entry): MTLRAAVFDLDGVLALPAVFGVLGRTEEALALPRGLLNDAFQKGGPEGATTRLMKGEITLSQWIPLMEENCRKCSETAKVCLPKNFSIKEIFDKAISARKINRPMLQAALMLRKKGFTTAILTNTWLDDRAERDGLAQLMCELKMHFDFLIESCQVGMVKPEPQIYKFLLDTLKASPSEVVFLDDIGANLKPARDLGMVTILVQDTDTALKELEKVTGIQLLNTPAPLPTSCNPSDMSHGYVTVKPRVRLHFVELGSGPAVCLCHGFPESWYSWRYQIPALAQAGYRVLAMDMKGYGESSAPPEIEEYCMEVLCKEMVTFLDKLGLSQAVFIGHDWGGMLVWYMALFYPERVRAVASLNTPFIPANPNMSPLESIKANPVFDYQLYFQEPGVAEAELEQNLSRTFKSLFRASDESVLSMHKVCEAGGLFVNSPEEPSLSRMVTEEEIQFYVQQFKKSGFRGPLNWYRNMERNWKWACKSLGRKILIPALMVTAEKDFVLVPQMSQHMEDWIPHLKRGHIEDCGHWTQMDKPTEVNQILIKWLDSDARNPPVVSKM
Briefly: (§1) Inhibition of soluble epoxide hydrolase using (3-Phenyl-oxiranyl)-acetic acid cyano-(6-methoxy-naphthalen-2-yl)-methyl ester) as substrate incubated for 15 mins prior to substrate addition measured every min for 15 mins by fluorometry. An outline of the steps:
(§2)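 Compounds were first tested at 30 μM, and IC50 values were determined only for those giving at least 50% inhibition. The 5-LO assay was cell-free with HPLC read-out, and the sEH assay used a fluorescence read-out.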

Assay [2] concerns the target T2, Bifunctional epoxide hydrolase 2 (Homo sapiens) (UniProt P34913).
T2 sequence (whole entry): T1 sequence (P34913 whole entry)
The description is as §1. The method in brief: as §2

Assay [3] concerns the target T3, Polyunsaturated fatty acid 5-lipoxygenase (Homo sapiens, UniProt P09917).
T3 sequence (P09917 whole entry): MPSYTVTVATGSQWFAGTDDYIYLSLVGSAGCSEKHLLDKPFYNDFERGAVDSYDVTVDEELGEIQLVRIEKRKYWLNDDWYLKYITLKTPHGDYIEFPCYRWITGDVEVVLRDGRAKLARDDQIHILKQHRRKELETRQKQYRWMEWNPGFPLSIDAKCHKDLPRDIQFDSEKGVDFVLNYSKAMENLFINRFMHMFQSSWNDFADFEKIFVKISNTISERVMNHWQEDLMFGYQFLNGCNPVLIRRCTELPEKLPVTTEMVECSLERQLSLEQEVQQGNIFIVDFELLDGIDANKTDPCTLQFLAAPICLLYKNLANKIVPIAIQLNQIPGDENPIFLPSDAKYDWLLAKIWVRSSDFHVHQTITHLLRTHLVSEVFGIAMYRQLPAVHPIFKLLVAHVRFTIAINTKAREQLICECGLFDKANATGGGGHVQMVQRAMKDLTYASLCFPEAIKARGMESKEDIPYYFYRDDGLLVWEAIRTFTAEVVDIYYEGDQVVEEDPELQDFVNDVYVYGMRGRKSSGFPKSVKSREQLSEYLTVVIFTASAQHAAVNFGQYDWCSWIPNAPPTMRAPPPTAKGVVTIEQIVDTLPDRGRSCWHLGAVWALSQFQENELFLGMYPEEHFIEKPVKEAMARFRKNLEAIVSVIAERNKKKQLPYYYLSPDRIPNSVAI
Description: Inhibition of recombinant 5-lipoxygenase expressed in Escherichia coli BL21 using arachidonic acid as substrate incubated for 15 mins prior to substrate addition measured after 10 mins by HPLC analysis. An outline of the steps:
as §2

Structures are written as SMILES. The source made the active and inactive calls. No cut-off for these calls is given here.

In assay [1], `Cn1nnc2cc(NC(=O)NCCC3=CCCCC3)ccc21` came in with a half-inhibitory concentration (IC50) of 0.47 µM.

For `COc1ccc(-c2nc3cc(C)ccc3o2)cc1OC`, the inhibition entry in assay [2] was “inactive”. In assay [3], the half-inhibitory concentration (IC50) is 2.7 µM.

`CN(C)c1ccc(-n2nc3ccc4ccccc4c3n2)cc1`: the 50% inhibitory concentration (IC50) in assay [3] is 2.2 µM.

Turning to `COc1cccc(CNc2nc3ccccc3n2C)c1O`, the inhibition result in assay [2] was “inactive”. The half-maximal inhibitory concentration (IC50) in assay [3] is 7.6 µM.

Consider `COc1ccc(NC(=O)c2cccc(-n3cnnn3)c2)cc1`, for which the half-maximal inhibitory concentration (IC50) in assay [1] amounted to 1.6 µM.

Turning to `COc1ccc(CC(=O)Nc2ccc(C)cc2)cc1OC`, the IC50 in assay [1] was determined as 21 µM.

Turning to `COc1ccc(-c2nc3cc(C)ccc3[nH]2)cc1OC`, the IC50 in assay [1] came to 3.5 µM; in assay [3], 36 µM.

On to `COc1ccc(/C=N/Nc2nc3ccccc3[nH]2)cc1OC`, for which the concentration for half-maximal inhibition (IC50) in assay [3] worked out at 8.1 µM.

As to `CC(C)CC(=O)Nc1nc2c(s1)CCc1ccccc1-2`, the IC50 in assay [3] stood at 16 µM.
